What was measured:
C3aR1 [1] = target: T1, C3aR1 (Homo sapiens, UniProt Q16581); test: C3aR1 G protein dissociation BRET assay; assay type: cell-based
T1 sequence (Q16581 1-482): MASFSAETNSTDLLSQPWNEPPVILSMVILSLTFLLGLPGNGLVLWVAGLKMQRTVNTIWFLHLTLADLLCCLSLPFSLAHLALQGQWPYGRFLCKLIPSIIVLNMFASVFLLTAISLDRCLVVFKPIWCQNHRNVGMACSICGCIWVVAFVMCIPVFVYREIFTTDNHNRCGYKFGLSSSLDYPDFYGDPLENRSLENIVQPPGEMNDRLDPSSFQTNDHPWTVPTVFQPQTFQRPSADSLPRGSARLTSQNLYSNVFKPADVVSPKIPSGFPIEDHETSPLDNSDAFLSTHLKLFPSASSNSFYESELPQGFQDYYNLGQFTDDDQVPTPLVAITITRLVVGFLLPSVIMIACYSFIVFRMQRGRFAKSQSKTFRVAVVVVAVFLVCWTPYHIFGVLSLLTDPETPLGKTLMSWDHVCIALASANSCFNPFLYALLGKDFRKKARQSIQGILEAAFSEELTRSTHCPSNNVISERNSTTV
Summary of the method: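 HEK293T co-transfected 1:1:1:1 with Gα-Rluc8, Gβ1, GFP2-Gγ and C3aR1, repeated for each Gα subtype (i, o, z, s, olf, q, 11–15). Cells plated overnight in DMEM with 1% dialyzed FBS. Test compound (3×) added in duplicate in HBSS/20 mM HEPES/0.1% BSA/0.01% ascorbic acid, pH 7.4, for 60 min at 37 °C. Coelenterazine 400a (5 μM final) added for 15 min; read at 400/515 nm. GFP2/Rluc8 ratio fitted by log(agonist)-response; three independent experiments, mean and SEM.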

C3aR1 [2] = target: T1, C3aR1; test: Gi/o-mediated cAMP inhibition Glosensor assay; assay type: cell-based
C3aR1 [3] = target: T1, C3aR1; test: C3aR1 β-arrestin2 recruitment BRET assay; assay type: cell-based
Summary of the method: (§1)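 HEK293T co-transfected 1:3:15 with C-terminal Rluc8-tagged C3aR1, GRK2 and N-terminal Venus-β-arrestin1 or Venus-β-arrestin2, then plated overnight in DMEM with 1% dialyzed FBS. Cells washed, then test compound (3×) added in HBSS/HEPES buffer, pH 7.4. Coelenterazine h (5 μM final) added 15 min before reading at 485/530 nm, at time points up to 60 min, 37 °C. Net BRET was Venus/Rluc8 corrected against wells lacking Venus-arrestin, plotted against concentration.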

C3aR1 [4] = target: T1, C3aR1; test: C3aR1 β-arrestin1 recruitment BRET assay; assay type: cell-based
Summary of the method: as §1

C3aR1 [5] = target: T1, C3aR1; test: ELISA surface expression; assay type: cell-based
3T3-L1 cells = test: Fluo-4 calcium influx assay in 3T3-L1 cells; assay type: cell-based
Summary of the method: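 3T3-L1 cells plated at 60% confluency on collagen-coated chamber slides. Next day, medium replaced with HBSS and cells loaded with 2.5 μM Fluo-4 AM for 30 min. Single cells imaged every second for 3 min, with treatment added at 30 s; UTP served as positive control. AUC over the first 60 s taken after background removal, with each cell normalised to its basal intensity. Values were normalised to control and rescaled to 0–1.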

3T3-L1 adipocytes = test: Lipolysis; assay type: cell-based; settings: 30 min or 3 h incubation
Summary of the method: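 3T3-L1 cells differentiated with insulin-containing medium and used 8–9 days after induction. Serum-starved in KRH buffer, then given ISO 50 nM plus test compound (10 nM to 1 μM) for 30 min or 3 h. Medium heat-inactivated at 60 °C for 20 min, then glycerol measured colorimetrically at 540 nm. Glycerol normalised to Bradford protein and expressed as fold over control in the same experiment. One-way ANOVA with Tukey.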

[6] = target: T2, Complement C3a receptor 1 (C3aR1) fused to Rluc8 on the C-terminus (UniProt Q16581)
T2 sequence: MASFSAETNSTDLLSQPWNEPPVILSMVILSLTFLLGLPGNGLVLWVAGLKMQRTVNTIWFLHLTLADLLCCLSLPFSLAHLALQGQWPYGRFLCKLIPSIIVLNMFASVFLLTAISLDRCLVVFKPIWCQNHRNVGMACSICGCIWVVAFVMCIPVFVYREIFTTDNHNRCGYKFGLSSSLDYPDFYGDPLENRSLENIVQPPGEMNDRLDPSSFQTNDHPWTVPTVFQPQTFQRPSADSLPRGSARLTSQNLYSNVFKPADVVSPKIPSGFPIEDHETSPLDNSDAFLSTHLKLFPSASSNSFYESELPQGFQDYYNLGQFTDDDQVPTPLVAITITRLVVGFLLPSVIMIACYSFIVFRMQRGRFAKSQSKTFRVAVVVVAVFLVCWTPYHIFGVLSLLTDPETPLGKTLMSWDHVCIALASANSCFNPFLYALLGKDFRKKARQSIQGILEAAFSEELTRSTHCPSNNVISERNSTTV

## NC(N)=NCCC[C@H](NC(=O)COCC(c1ccccc1)c1ccccc1)C(=O)O [SB290157]
C3aR1 [1]; Gi/o/z subtypes
  fold more potent to cause G protein dissociation compared to C3a63-77: ~10 fold
C3aR1 [1]; all tested Gi/o/z subtypes
  G protein dissociation activity across Gi/o/z subtypes: robust C3aR1 G protein dissociation agonist activity
C3aR1 [1]; full screen panel of Gα proteins
  G protein dissociation at Gs, Gq or G12/13 subtypes: no activity
C3aR1 [2]
  activity in FSK-induced Gi/o-mediated cAMP inhibition: shows agonist activity
C3aR1 [3]
  β-arrestin2 recruitment potency compared to C3a63-77: more potent than C3a63-77
C3aR1 [4]
  β-arrestin1 recruitment potency compared to C3a63-77: more potent than C3a63-77
C3aR1 [5]
  β-arr2-dependent C3aR1 internalization compared to C3a63-77: more potent and efficacious
3T3-L1 cells
  induction of calcium influx by the compound alone: does not induce calcium influx
3T3-L1 adipocytes
  potentiation of adrenergic (ISO)-induced lipolysis: did not potentiate

B1: mouse TLQP-21 (peptide)
peptide: TLQPPASSRRRHFHHALPPAR
[6]
  recruitment of Venus-β-arrestin1 to C3aR1-Rluc8 by BRET, EC50 of the agonist: 191 nM
  recruitment of Venus-β-arrestin2 to C3aR1-Rluc8 by BRET, EC50 of the agonist: 542 nM

B2: human TLQP-21 (peptide)
peptide: TLQPPSALRRRHYHHALPPSR
[6]
  recruitment of Venus-β-arrestin2 to C3aR1-Rluc8 by BRET, EC50 of the agonist: 3180 nM
